This note sets out measurements from ChEMBL document CHEMBL3779787, “Amorfrutin C Induces Apoptosis and Inhibits Proliferation in Colon Cancer Cells through Targeting Mitochondria” (J Nat Prod, 2016).

Assay [1] deals with HT-29. Put plainly: Antiproliferative activity against human HT-29 cells assessed as cellular DNA content at 20 uM after 48 hrs by CyQUANT NF fluorescence assay in presence of N-acetylcysteine. In kind it is functional, cell-based. In outline: (§1)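 HT-29 given concentration series of test compound with or without antioxidant (NAC 1 mM, GSH 2.5 mM, D3T 25 μM, α-tocopherol 50 μM, ascorbic acid 500 μM) for 48 h. Relative cell number from DNA-binding fluorescent dye; means ± SD, n = 4.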

In assay [2] the test system is HT-29. The experiment in a line: Antiproliferative activity against human HT-29 cells assessed as cellular DNA content after 72 hrs by CyQUANT NF fluorescence assay in presence of cisplatin. In kind it is functional, cell-based. The method in brief: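 HT-29 exposed 72 h to concentration series of mixtures at ratios 7:0 through 0:7 with the partner drug. Relative cell number from DNA-content fluorescence. IC70 = concentration giving 70% inhibition of total cells (means ± SD, n = 4); isobolograms by Loewe additivity, CI(M) = IC70(Mx)/IC70(x) + IC70(My)/IC70(y).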

The test system of assay [3] is HT-29. Put plainly: Induction of ROS generation in human HT-29 cells at 30 uM by CM-H2DCFDA staining-based fluorescence assay in presence of alpha-tocopherol. The assay is classed as functional, cell-based. In outline: (§2)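 HT-29 (15 000 cells/well) loaded with 50 μM CM-H2DCFDA in PBS for 30 min at 37 °C, washed, then 60 min in phenol red-free DMEM/F-12. 30 μM compound added alone or with NAC 1 mM, GSH 2.5 mM, D3T 25 μM, α-tocopherol 50 μM or ascorbic acid 500 μM. Fluorescence 485/530 nm read kinetically at 37 °C for 22 h; area under curve; means ± SEM, n = 7.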

The test system of assay [4] is HT-29. Put plainly: Upregulation of p27/Kip1 expression in human HT-29 cells at 10 uM after 48 hrs by immunoblotting method. In kind it is functional, cell-based. In outline:
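HT-29 cells exposed 48 h to 10 μM compound. Whole-cell protein lysates probed for cell-cycle modulators by immunoblotting.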
Background: Immunoblotting shows a protein as a band on a membrane.

In assay [5] the test system is HT-29. Put plainly: Induction of ROS generation in human HT-29 cells at 30 uM by CM-H2DCFDA staining-based fluorescence assay in presence of 3H-1,2-dithiole-3-thione. The assay is classed as functional, cell-based. The method in brief:
as §2

The subject of assay [6] is HT-29. The experiment in a line: Antiproliferative activity against human HT-29 cells assessed as cellular DNA content at 20 uM after 48 hrs by CyQUANT NF fluorescence assay in presence of ascorbic acid. The assay is classed as functional, cell-based. The method in brief:
as §1

Assay [7] concerns HT-29. Put plainly: Induction of apoptosis in human HT-29 cells assessed as increase in caspase 3/7 activity at 30 uM after 2 hrs by luminescent assay relative to control. In kind it is functional. In outline:
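HT-29 cells exposed to compound 2 h; effector/initiator caspase enzymatic activity measured by luminescent assays, normalized to control treatment; means ± SEM, n = 4.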

Assay [8] deals with HT-29. Put plainly: Induction of apoptosis in human HT-29 cells assessed as increase in cleaved caspase 3 at 30 uM after 6 hrs by DAPI staining-based fluorescence microscopy. The assay is classed as functional, cell-based. In outline: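 HT-29 on coverslips treated 30 μM for 6 h, fixed in 4% formaldehyde, permeabilized with 0.3% Triton X-100, blocked in goat serum. Anti-cleaved caspase 3 (1:200) overnight at 4 °C, then Alexa Fluor 488 secondary (1:1000) 1 h. DAPI counterstain; imaged by fluorescence microscopy.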

Assay [9] concerns T84. The experiment in a line: Antiproliferative activity against human T84 cells assessed as cellular DNA content after 96 hrs by CyQUANT NF fluorescence assay. In kind it is functional, cell-based. As to conditions: T84, 96 h. In outline: (§3)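 Cells seeded at 750 (HT-29), 250 (PC-3) or 900 (T84, MCF7) cells/well, treated next day with concentration series for 72 h (HT-29, PC-3) or 96 h (T84, MCF7). Relative cell number from cellular DNA content by fluorescent DNA-binding dye. Variable-slope fit; efficiency = maximal inhibition (100% − Bottom) vs untreated; IC50 relative to the compound's own maximal efficiency.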

The test system of assay [10] is HT-29. Put plainly: Downregulation of CDK6 expression in human HT-29 cells at 10 uM after 48 hrs by immunoblotting method. In kind it is functional, cell-based. The method in brief:
(§4)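 HT-29 exposed to 10 μM for 48 h; whole-cell lysates immunoblotted for the indicated proteins (total and cleaved PARP for the apoptosis line).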

The test system of assay [11] is HT-29. Put plainly: Induction of apoptosis in human HT-29 cells at 30 uM after 24 hrs by annexin V-FLUOS/propidium iodide staining-based flow cytometry in presence of glutathione. The assay is classed as functional, cell-based. The method in brief:
(§5)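 HT-29 cells co-incubated 24 h with 30 μM compound and antioxidant: glutathione 2.5 mM, α-tocopherol 50 μM, or ascorbic acid 500 μM. Phosphatidylserine externalization measured by annexin V-FLUOS/propidium iodide staining and flow cytometry. Means ± SEM, n = 3.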
On the technique in general: In flow cytometry, cells or beads pass a laser one at a time.

Assay [12] relates to HT-29. Put plainly: Induction of apoptosis in human HT-29 cells at 30 uM after 24 hrs by annexin V-FLUOS/propidium iodide staining-based flow cytometry in presence of cyclosporine A. The assay is classed as functional, cell-based. The method in brief: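 For 24 h, HT-29 cells were exposed to 30 μM compound with or without cyclosporin A (2 μM). Apoptosis and necrosis were scored by annexin V-FLUOS/propidium iodide flow cytometry. Means ± SEM, n = 3.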

The subject of assay [13] is HT-29. Put plainly: Induction of apoptosis in human HT-29 cells assessed as mitochondrial membrane depolarization at 30 uM by JC-1 dye-based fluorescence assay in presence of cyclosporinA. In kind it is functional, cell-based.
In assay [14] the test system is HT-29. The experiment in a line: Induction of apoptosis in human HT-29 cells at 30 uM after 24 hrs by annexin V-FLUOS/propidium iodide staining-based flow cytometry in presence of 3H-1,2-dithiole-3-thione. The assay is classed as functional, cell-based. The method in brief:
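HT-29 treated 24 h with 30 μM with or without antioxidant (NAC 1 mM, D3T 25 μM). Apoptosis by annexin V/propidium iodide flow cytometry; means ± SEM, n = 3.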

Assay [15] deals with HT-29. The experiment in a line: Induction of apoptosis in human HT-29 cells at 30 uM after 24 hrs by annexin V-FLUOS/propidium iodide staining-based flow cytometry in presence of alpha-tocopherol. The assay is classed as functional, cell-based. In outline:
as §5

Assay [16] concerns HT-29. Put plainly: Downregulation of cyclin D3 expression in human HT-29 cells at 10 uM after 48 hrs by immunoblotting method. The assay is classed as functional, cell-based. The method in brief:
as §4

Assay [17] has as its system HT-29. Put plainly: Downregulation of cyclin A2 expression in human HT-29 cells at 10 uM after 48 hrs by immunoblotting method. The assay is classed as functional, cell-based. In outline: as §4
Assay [18] concerns HT-29. Put plainly: Induction of cell cycle arrest in human HT-29 cells assessed as accumulation at G2/M phase at 10 uM by flow cytometry (reference value: 21%). The assay is classed as functional.
Assay [19] concerns T84. The experiment in a line: Antiproliferative activity against human T84 cells assessed as cellular DNA content after 96 hrs by CyQUANT NF fluorescence assay relative to control. In kind it is functional. In outline: as §3
Assay [20] concerns HT-29. The experiment in a line: Induction of apoptosis in human HT-29 cells assessed as DNA fragmentation by measuring cytoplasmic oligonucleosome level at 30 uM by ELISA. The assay is classed as functional, cell-based. The method in brief: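 Cytosolic DNA by ELISA after 4 h treatment. BrdU method: cells (13 000/well) prelabelled with 10 μM BrdU for 2 days at 37 °C, unincorporated BrdU removed before treatment. Oligonucleosome method: 20 000 cells/well, 1 day at 37 °C. Cell-free background subtracted, normalized to vehicle; means ± SEM, n = 4.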
For orientation: An ELISA detects its analyte on a solid surface through an enzyme-linked reagent.

Assay [21] has as its system HT-29. Put plainly: Antiproliferative activity against human HT-29 cells assessed as cellular DNA content after 72 hrs by CyQUANT NF fluorescence assay relative to control. In kind it is functional. In outline:
as §3

Calls of active or inactive are those of the source. The calls are words filed in the database; no cut-off is given here.

For `COc1c(CC=C(C)C)c(O)c(C(=O)O)c(CCc2ccccc2)c1CC=C(C)C`, the result with HT-29 [1], with HT-29 [2], in the assay on HT-29 [4], in the assay with HT-29 [6], in the assay on HT-29 [8] and with HT-29 [10] was Active. Further, the result in the assay on HT-29 [11], in the assay on HT-29 [12], in the assay with HT-29 [13], with HT-29 [14], with HT-29 [15] and in the assay on HT-29 [16] was Active. For the same molecule, the outcome in the assay with HT-29 [17] and in the assay on HT-29 [20] was Active. Besides, the result in the assay with HT-29 [3] and in the assay with HT-29 [5] was inactive. Also, in the assay on HT-29 [7], the “fold change (FC)” value is given as 2. Moreover, the IC50 in the assay on T84 [9] came out at 11 µM. Further, the Activity with HT-29 [18] was 7%. Also, the Efficacy in the assay on T84 [19] stood at 99%; in the assay on HT-29 [21] it was 95%.

For orientation: IC50 means the concentration that inhibits the measured activity by half.
